According to ChEMBL document CHEMBL6134784, “Furoxan-piplartine hybrids as effective NO donors and ROS inducers in PC3 cancer cells: design, synthesis, and biological evaluation” (RSC Med Chem, 2024):
The source made the active and inactive calls. No cut-off for these calls is given here.

Key:
PC-3 [1] = assay: Cell cycle arrest in human PC-3 cells assessed as down regulation of c-Myc gene expression at 0.24 uM measured after 3 hrs by qPCR analysis; type: functional, cell-based
How it was run: (§1)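 Seeded 1×10^5 cells per well in 6-well plates; PC3 treated 3 h. Total RNA extracted, qPCR; each target normalized to reference gene (β-actin) by efficiency-corrected ΔΔCt (Pfaffl) against a control calibrator sample, efficiencies from amplification profiles. Mean ± SEM of four independent experiments.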

PC-3 [2] = assay: Induction of apoptosis in human PC-3 cells assessed as effect on BCL2 gene expression at 0.24 uM measured after 3 hrs by qPCR analysis; type: functional, cell-based; how it was run: as §1
PC-3 [3] = assay: Cell cycle arrest in human PC-3 cells assessed as down regulation of cyclin D1 expression at 0.24 uM measured after 3 hrs by Western blot analysis; type: functional, cell-based
How it was run: (§2)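 Western blot: PC3 seeded 1×10^7 per 100 mm dish, treated 3 h or 6 h, lysed in RIPA with protease/phosphatase inhibitors; 50 μg protein on 12% SDS-PAGE, PVDF transfer, 5% milk block, anti-cyclin D1 (1:1000) overnight at 4 °C, HRP anti-rabbit secondary, β-actin loading control, ECL detection and band densitometry; two independent experiments.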

PC-3 [4] = assay: Induction of morphological changes in human PC-3 cells assessed as loss of adhesion at 0.24 uM measured after 24 hrs in presence of antioxidant N-acetyl-L-cysteine by phase contrast microscopy; type: functional, cell-based
How it was run: (§3)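 PC3 cells were seeded at 1×10^5 per well in 6-well plates and treated after 24 h, with or without 1 mM N-acetyl-L-cysteine. The same observation field was imaged by phase contrast microscopy at 1, 2, 3, 4 and 24 h. DMSO vehicle served as control.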

PC-3 [5] = assay: Induction of morphological changes in human PC-3 cells assessed as cell rounding at 0.24 uM measured after 24 hrs in presence of antioxidant N-acetyl-L-cysteine by phase contrast microscopy; type: functional, cell-based; how it was run: as §3
PC-3 [6] = assay: Induction of morphological changes in human PC-3 cells assessed as reduction in cell density at 0.24 uM measured after 24 hrs by phase contrast microscopy; type: functional, cell-based; how it was run: as §3
PC-3 [7] = assay: Induction of ROS generation in human PC-3 cells at 0.24 uM measured after 30 mins by CellROX reagent based confocal microscopy; type: functional, cell-based
How it was run: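 Confocal ROS imaging of PC3: cells loaded with 2.5 μM CellROX green plus 0.5 μM MitoTracker Red for 30 min at 37 °C, washed three times in PBS, imaged immediately; DMSO vehicle and H2O2 controls.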

PC-3 [8] = assay: Cell cycle arrest in human PC-3 cells assessed as reduction in cell accumulation at G0/G1 phase at 0.24 uM measured after 3 hrs by propidium iodide staining based flow cytometry; type: functional
How it was run: (§4)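 PC3 cells seeded 1×10^5 per well in 6-well plates, exposed 3 h, with or without 1 mM N-acetyl-L-cysteine pretreatment; vehicle 0.1% DMSO. Harvested with trypsin-EDTA, fixed in 75% ethanol in PBS at 4 °C for 30 min, stained 1 h with RNase (1.5 mg mL^-1) and propidium iodide (90 μg mL^-1); DNA content by flow cytometry. Phase fractions compared with control by ANOVA/Tukey.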

PC-3 [9] = assay: Cell cycle arrest in human PC-3 cells assessed as accumulation of cells at sub-G1 phase at 0.24 uM measured after 3 hrs by propidium iodide staining based flow cytometry (reference value: 0.75 +/- 0.21%); type: functional; how it was run: as §4
PC-3 [10] = assay: Cell cycle arrest in human PC-3 cells assessed as reduction in cell accumulation at G0/G1 phase in presence of antioxidant N-acetyl-L-cysteine at 0.24 uM measured after 3 hrs by propidium iodide staining based flow cytometry; type: functional; how it was run: as §4
PC-3 [11] = assay: Induction of morphological changes in human PC-3 cells assessed as cell rounding at 0.24 uM measured after 24 hrs by phase contrast microscopy; type: functional, cell-based; how it was run: as §3
PC-3 [12] = assay: Induction of morphological changes in human PC-3 cells assessed as loss of adhesion at 0.05 uM measured after 24 hrs in presence of antioxidant N-acetyl-L-cysteine by phase contrast microscopy; type: functional, cell-based; how it was run: as §3
PC-3 [13] = assay: Cell cycle arrest in human PC-3 cells assessed as down regulation of c-Myc gene expression at 0.05 uM measured after 3 hrs by qPCR analysis; type: functional, cell-based; how it was run: as §1
PC-3 [14] = assay: Cell cycle arrest in human PC-3 cells assessed as down regulation of CCND1 gene expression at 0.05 uM measured after 3 hrs by qPCR analysis; type: functional, cell-based; how it was run: as §1
PC-3 [15] = assay: Cell cycle arrest in human PC-3 cells assessed as down regulation of cyclin D1 expression at 0.05 uM measured after 3 hrs by Western blot analysis; type: functional, cell-based; how it was run: as §2
PC-3 [16] = assay: Cell cycle arrest in human PC-3 cells assessed as reduction in cell accumulation at S phase at 0.05 uM measured after 3 hrs by propidium iodide staining based flow cytometry; type: functional; how it was run: as §4
PC-3 [17] = assay: Induction of apoptosis in human PC-3 cells assessed as viable cells at 0.05 uM measured after 6 hrs by Alexa Fluor 488-annexin V/propidium iodide staining based flow cytometry (reference value: 89.37%); type: functional; settings: read-out: Activity
PC-3 [18] = assay: Cell cycle arrest in human PC-3 cells assessed as increase in cell accumulation at sub-G1 phase at 0.05 uM measured after 3 hrs in presence of antioxidant N-acetyl-L-cysteine by propidium iodide staining based flow cytometry; type: functional; how it was run: as §4
PC-3 [19] = assay: Cytotoxicity against human PC-3 cells assessed as cell growth inhibition at 0.05 uM measured after 48 hrs by CCK-8 assay relative to control; type: functional; settings: read-out: GI
How it was run: (§5)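 PC3 at 1×10^4 cells per well attached 24 h, pretreated 1 h with carboxy-PTIO (0, 0.50, 3.13, 6.25, 12.50, 25, 50 μM), then compound added for 48 h; washed three times with PBS, growth read by CCK-8 as percent inhibition versus control cells; two experiments in triplicate.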

PC-3 [20] = assay: Induction of apoptosis in human PC-3 cells assessed as early apoptotic cells at 0.05 uM measured after 6 hrs by Alexa Fluor 488-annexin V/propidium iodide staining based flow cytometry (reference value: 6%); type: functional
PC-3 [21] = assay: Cytotoxicity against human PC-3 cells assessed as cell growth inhibition at 0.05 uM measured after 48 hrs in presence of 0.5 to 50 uM NO scavenger carboxy-PTIO by CCK-8 assay; type: functional, cell-based; how it was run: as §5
PC-3 [22] = assay: Induction of apoptosis in human PC-3 cells assessed as necrotic cells at 0.05 uM measured after 6 hrs by Alexa Fluor 488-annexin V/propidium iodide staining based flow cytometry (reference value: 1.28%); type: functional
PC-3 [23] = assay: Cell cycle arrest in human PC-3 cells assessed as accumulation of cells at sub-G1 phase at 0.05 uM measured after 3 hrs by propidium iodide staining based flow cytometry (reference value: 0.75 +/- 0.21%); type: functional; how it was run: as §4
PC-3 [24] = assay: Induction of DNA damage in human PC-3 cells assessed as increase in phosphorylated gamma-H2AX expression at 0.05 uM measured after 6 hrs by DAPI staining based confocal laser scanning microscopy; type: functional, cell-based
How it was run: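 γ-H2AX immunostaining: PC3 on coverslips (1×10^5 cells), serum-starved 18 h, then treated (methods state 1 h; legend states 6 h); fixed 3.7% formaldehyde, permeabilized 0.25% Triton X-100, blocked 3% albumin, anti-phospho-H2A.X Ser139 (1:500) then Alexa Fluor 488 secondary, DAPI nuclei; confocal, 500 cells per slide, three experiments; UVC 20 min positive control.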

In the case of `COc1cc(/C=C/C(=O)N2CCC=CC2=O)cc(OC)c1OCCCOc1no[n+]([O-])c1S(=O)(=O)c1ccccc1`, the Activity (PC-3 [1]) is reported as “Active”, the Activity (PC-3 [2]) is reported as “inactive” and the Activity (PC-3 [3]) is reported as “Active”. For the same molecule, the Activity (PC-3 [4]) was “inactive”, the Activity (PC-3 [5]) was “inactive” and the Activity (PC-3 [6]) was “Active”. For the same molecule, the Activity (PC-3 [7]) was “Active”, the Activity (PC-3 [8]) was “Active; Significant Reduction Observed” and the Activity (PC-3 [9]) was 7.6%. The Activity (PC-3 [10]) was “Active” and the Activity (PC-3 [11]) was “Active”.

In the case of `COc1cc(/C=C/C(=O)N2CCC=CC2=O)cc(OC)c1OCCCCCCCCCCCCOc1no[n+]([O-])c1S(=O)(=O)c1ccccc1`, the Activity (PC-3 [12]) is reported as “inactive”, the Activity (PC-3 [13]) is reported as “Active” and the Activity (PC-3 [14]) is reported as “Active”. For the same molecule, the Activity (PC-3 [15]) was “Active”, the Activity (PC-3 [16]) was “Active” and the viability at 0.05 µM (PC-3 [17]) was 12.6%. The Activity (PC-3 [18]) was “inactive”, the inhibition of growth at 0.05 µM (PC-3 [19]) was 65% and the Activity (PC-3 [20]) was 6.6%. The “growth inhibition (GI)” value (PC-3 [21]) was “inactive”, the Activity (PC-3 [22]) was 0.87% and the Activity (PC-3 [23]) was 9.8%. The Activity (PC-3 [24]) was “Active”.
